Assay [1] deals with RAC-beta serine/threonine-protein kinase (Homo sapiens) (UniProt P31751). Description: Inhibition of wild-type human partial length AKT2 expressed in Escherichia coli BL21 assessed as residual activity at 1000 nM after 30 mins by Kinomescan method relative to control.
Assay [2] deals with ALK tyrosine kinase receptor (Homo sapiens), Q9UM73 [C1156Y]. Description: Inhibition of wild-type human partial length ALK C1156Y mutant (I1088 to E1409 residues) expressed in HEK293 cells assessed as residual activity at 1000 nM after 30 mins by Kinomescan method relative to control. The assay is classed as cell-based.
ALK tyrosine kinase receptor (Homo sapiens), Q9UM73 [C1156Y], sequence (Q9UM73 whole entry C1156Y, looked up, the tested form may be a part): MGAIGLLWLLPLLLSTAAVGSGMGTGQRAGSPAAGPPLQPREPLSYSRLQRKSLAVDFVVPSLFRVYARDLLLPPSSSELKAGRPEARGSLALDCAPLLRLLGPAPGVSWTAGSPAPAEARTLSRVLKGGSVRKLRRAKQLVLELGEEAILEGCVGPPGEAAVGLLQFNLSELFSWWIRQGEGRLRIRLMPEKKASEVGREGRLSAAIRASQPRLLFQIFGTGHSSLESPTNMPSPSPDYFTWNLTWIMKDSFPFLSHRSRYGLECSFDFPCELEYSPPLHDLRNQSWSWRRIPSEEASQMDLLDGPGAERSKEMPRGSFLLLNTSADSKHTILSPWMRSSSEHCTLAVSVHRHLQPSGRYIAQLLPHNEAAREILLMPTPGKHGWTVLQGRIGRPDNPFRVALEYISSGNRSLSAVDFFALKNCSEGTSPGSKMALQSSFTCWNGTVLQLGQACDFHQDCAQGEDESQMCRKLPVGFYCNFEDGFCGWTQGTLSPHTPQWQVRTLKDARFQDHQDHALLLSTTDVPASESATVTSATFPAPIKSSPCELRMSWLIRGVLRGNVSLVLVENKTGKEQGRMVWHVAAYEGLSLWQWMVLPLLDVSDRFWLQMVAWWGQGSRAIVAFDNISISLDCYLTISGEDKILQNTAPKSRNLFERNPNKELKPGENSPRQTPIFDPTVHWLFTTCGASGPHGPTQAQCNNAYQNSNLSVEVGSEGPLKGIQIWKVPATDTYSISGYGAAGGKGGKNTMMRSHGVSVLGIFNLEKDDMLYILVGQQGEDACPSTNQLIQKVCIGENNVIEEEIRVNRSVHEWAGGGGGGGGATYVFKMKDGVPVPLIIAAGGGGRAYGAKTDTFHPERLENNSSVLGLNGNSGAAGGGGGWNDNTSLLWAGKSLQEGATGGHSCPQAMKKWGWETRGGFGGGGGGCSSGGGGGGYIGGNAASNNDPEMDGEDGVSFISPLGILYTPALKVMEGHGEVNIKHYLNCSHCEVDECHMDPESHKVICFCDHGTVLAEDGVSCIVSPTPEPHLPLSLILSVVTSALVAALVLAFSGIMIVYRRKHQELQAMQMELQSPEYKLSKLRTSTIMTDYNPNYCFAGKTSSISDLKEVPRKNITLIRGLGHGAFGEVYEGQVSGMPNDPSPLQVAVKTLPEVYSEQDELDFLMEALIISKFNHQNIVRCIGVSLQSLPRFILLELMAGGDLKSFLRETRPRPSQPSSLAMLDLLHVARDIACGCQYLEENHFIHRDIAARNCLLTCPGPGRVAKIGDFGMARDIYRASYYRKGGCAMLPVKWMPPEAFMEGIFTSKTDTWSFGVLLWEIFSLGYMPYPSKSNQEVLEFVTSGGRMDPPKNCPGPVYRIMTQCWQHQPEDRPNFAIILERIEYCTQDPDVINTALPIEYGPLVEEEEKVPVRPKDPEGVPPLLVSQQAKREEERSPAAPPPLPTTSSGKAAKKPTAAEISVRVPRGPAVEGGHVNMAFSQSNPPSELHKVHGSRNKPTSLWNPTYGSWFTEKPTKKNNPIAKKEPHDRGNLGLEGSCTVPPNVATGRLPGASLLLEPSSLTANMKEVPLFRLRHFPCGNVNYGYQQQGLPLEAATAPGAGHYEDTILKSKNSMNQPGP
In assay [3] the target is Testis-specific serine/threonine-protein kinase 1 (Homo sapiens) (UniProt Q9BXA7). Description: Inhibition of wild-type human full length TSSK1B (M1 to Q367 residues) expressed in Escherichia coli BL21 assessed as residual activity at 1000 nM after 30 mins by Kinomescan method relative to control.
The target of assay [4] is Protein kinase C theta type (Homo sapiens) (UniProt Q04759). Description: Inhibition of wild-type human partial length PRKCQ (L350 to S706 residues) expressed in Escherichia coli BL21 assessed as residual activity at 1000 nM after 30 mins by Kinomescan method relative to control.
Assay [5] concerns the target Homeodomain-interacting protein kinase 1 (Homo sapiens) (UniProt Q86Z02). Briefly: Inhibition of wild-type human partial length HIPK1 (M146 to I555 residues) expressed in HEK293 cells assessed as residual activity at 1000 nM after 30 mins by Kinomescan method relative to control. The assay is classed as cell-based.
In assay [6] the target is Serine/threonine-protein kinase 32A (Homo sapiens) (UniProt Q8WU08). Briefly: Inhibition of wild-type human full length YANK1 (M1 to L396 residues) expressed in HEK293 cells assessed as residual activity at 1000 nM after 30 mins by Kinomescan method relative to control. The assay is classed as cell-based.
Assay [7] addresses SNF-related serine/threonine-protein kinase (Homo sapiens) (UniProt Q9NRH2). Briefly: Inhibition of wild-type human partial length SNRK (M1 to E339 residues) expressed in HEK293 cells assessed as residual activity at 1000 nM after 30 mins by Kinomescan method relative to control. The assay is classed as cell-based.
For assay [8], the target named is Transient receptor potential cation channel subfamily M member 6 (Homo sapiens) (UniProt Q9BX84). Briefly: Inhibition of wild-type human partial length TRPM6 (Q1723 to I1998 residues) expressed in HEK293 cells assessed as residual activity at 1000 nM after 30 mins by Kinomescan method relative to control. The assay is classed as cell-based.
In assay [9] the target is TRAF2 and NCK-interacting protein kinase (Homo sapiens) (UniProt Q9UKE5). Briefly: Inhibition of wild-type human partial length TNIK (D4 to K311 residues) expressed in Escherichia coli BL21 assessed as residual activity at 1000 nM after 30 mins by Kinomescan method relative to control.
The target in assay [10] is Dual specificity protein kinase CLK4 (Homo sapiens) (UniProt Q9HAZ1). Description: Inhibition of wild-type human partial length CLK4 (R135 to K481 residues) expressed in Escherichia coli BL21 assessed as residual activity at 1000 nM after 30 mins by Kinomescan method relative to control.
In assay [11] the target is Tyrosine-protein kinase ITK/TSK (Homo sapiens) (UniProt Q08881). Briefly: Inhibition of wild-type human partial length ITK (R335 to L620 residues) expressed in Escherichia coli BL21 assessed as residual activity at 1000 nM after 30 mins by Kinomescan method relative to control.
In assay [12] the target is Ribosomal protein S6 kinase alpha-6 (Homo sapiens) (UniProt Q9UK32). Description: Inhibition of wild-type human partial length N-terminal RSK4 kinase domain 1 (M1 to E397 residues) expressed in HEK293 cells assessed as residual activity at 1000 nM after 30 mins by Kinomescan method relative to control. The assay is classed as cell-based.
For assay [13], the target named is Ephrin type-B receptor 3 (Homo sapiens) (UniProt P54753). Briefly: Inhibition of wild-type human partial length EPHB3 (Q599 to T928 residues) expressed in Escherichia coli BL21 assessed as residual activity at 1000 nM after 30 mins by Kinomescan method relative to control.
Assay [14] concerns the target Serine/threonine-protein kinase D1 (Homo sapiens) (UniProt Q15139). Briefly: Inhibition of wild-type human partial length PRKD1 (G551 to E870 residues) expressed in Escherichia coli BL21 assessed as residual activity at 1000 nM after 30 mins by Kinomescan method relative to control.
For assay [15], the target named is Insulin receptor (Homo sapiens) (UniProt P06213). Briefly: Inhibition of wild-type human partial length INSR (P997 to E1318 residues) expressed in HEK293 cells assessed as residual activity at 1000 nM after 30 mins by Kinomescan method relative to control. The assay is classed as cell-based.
Insulin receptor (Homo sapiens), sequence (P06213 28-758 limits assumed): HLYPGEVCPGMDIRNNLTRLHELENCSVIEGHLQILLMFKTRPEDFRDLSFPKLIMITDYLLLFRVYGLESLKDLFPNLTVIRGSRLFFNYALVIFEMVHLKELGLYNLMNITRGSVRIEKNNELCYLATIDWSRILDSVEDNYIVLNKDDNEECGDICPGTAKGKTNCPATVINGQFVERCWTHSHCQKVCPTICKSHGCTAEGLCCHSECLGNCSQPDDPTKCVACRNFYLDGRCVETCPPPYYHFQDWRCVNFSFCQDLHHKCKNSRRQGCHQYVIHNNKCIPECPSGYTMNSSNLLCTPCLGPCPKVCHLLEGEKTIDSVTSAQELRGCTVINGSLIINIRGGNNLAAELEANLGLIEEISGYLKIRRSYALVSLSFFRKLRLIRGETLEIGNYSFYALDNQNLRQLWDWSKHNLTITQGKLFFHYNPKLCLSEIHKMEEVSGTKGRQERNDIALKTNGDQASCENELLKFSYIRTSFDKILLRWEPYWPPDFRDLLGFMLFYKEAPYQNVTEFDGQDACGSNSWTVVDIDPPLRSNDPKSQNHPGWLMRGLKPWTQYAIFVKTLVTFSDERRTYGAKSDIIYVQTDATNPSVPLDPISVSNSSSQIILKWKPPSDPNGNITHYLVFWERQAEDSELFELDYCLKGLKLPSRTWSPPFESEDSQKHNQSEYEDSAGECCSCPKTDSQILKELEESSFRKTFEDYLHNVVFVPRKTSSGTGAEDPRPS
Insulin receptor (Homo sapiens), sequence (P06213 763-1382 limits assumed): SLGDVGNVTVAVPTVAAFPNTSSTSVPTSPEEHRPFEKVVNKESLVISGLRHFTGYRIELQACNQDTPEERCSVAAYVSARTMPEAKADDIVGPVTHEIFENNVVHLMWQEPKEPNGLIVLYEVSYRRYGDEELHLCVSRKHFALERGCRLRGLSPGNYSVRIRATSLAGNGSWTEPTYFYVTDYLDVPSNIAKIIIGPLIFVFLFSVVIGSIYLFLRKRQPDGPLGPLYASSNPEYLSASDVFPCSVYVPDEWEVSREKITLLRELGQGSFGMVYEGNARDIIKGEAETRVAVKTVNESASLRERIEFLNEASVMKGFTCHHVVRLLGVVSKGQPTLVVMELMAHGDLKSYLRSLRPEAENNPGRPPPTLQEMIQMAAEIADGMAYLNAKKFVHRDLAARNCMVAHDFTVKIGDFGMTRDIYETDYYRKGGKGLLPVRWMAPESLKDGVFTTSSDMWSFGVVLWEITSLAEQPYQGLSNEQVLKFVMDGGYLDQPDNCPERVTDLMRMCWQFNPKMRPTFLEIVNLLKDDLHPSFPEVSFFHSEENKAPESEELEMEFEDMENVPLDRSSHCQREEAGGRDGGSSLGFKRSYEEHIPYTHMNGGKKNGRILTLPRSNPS
The target of assay [16] is Mitogen-activated protein kinase kinase kinase 2 (Homo sapiens) (UniProt Q9Y2U5). Description: Inhibition of wild-type human partial length MAP3K2 (S315 to H619 residues) expressed in HEK293 cells assessed as residual activity at 1000 nM after 30 mins by Kinomescan method relative to control. The assay is classed as cell-based.
Assay [17] has as its system Tyrosine-protein kinase ABL1 (Homo sapiens), P00519 [M351T]. Description: Inhibition of human phosphorylated ABL1 M351T mutant (S229 to K512 residues) expressed in HEK293 cells assessed as residual activity at 1000 nM after 30 mins by Kinomescan method relative to control. The assay is classed as cell-based. The method, boiled down: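 Single-point screen at a fixed 1 µM, run within a 456-kinase DiscoveRx KINOMEscan panel. Each kinase's read-out is Percent Control, i.e. signal relative to a control without compound. Hits were scored by a Percent Control < 35 cut-off, and an S(35) selectivity score was calculated across the non-mutant kinases.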

Assay [18] deals with Serine/threonine-protein kinase PRP4 homolog (Homo sapiens) (UniProt Q13523). Briefly: Inhibition of wild-type human partial length PRP4 (D657 to I1007 residues) expressed in Escherichia coli BL21 assessed as residual activity at 1000 nM after 30 mins by Kinomescan method relative to control.
Assay [19] deals with Epidermal growth factor receptor (Homo sapiens), P00533 [UNDEFINED MUTATION]. Briefly: Inhibition of human partial length EGFR L747-S752del/P753S mutant expressed in Escherichia coli BL21 assessed as residual activity at 1000 nM after 30 mins by Kinomescan method relative to control. The method, boiled down:
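KINOMEscan binding panel of 456 kinases, with the test compound at a single concentration of 1 µM. Read-out is Percent Control.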

In assay [20] the target is Serine/threonine-protein kinase 38-like (Homo sapiens) (UniProt Q9Y2H1). Description: Inhibition of wild-type human partial length NDR2 (N34 to E447 residues) expressed in Escherichia coli BL21 assessed as residual activity at 1000 nM after 30 mins by Kinomescan method relative to control.
Assay [21] has as its target Leukocyte tyrosine kinase receptor (Homo sapiens) (UniProt P29376). Briefly: Inhibition of wild-type human partial length LTK (P422 to S744 residues) expressed in Escherichia coli BL21 assessed as residual activity at 1000 nM after 30 mins by Kinomescan method relative to control.
The target of assay [22] is Mast/stem cell growth factor receptor Kit (Homo sapiens) (UniProt P10721). Description: Inhibition of wild-type human partial length KIT (I571 to D952 residues) expressed in Escherichia coli BL21 assessed as residual activity at 1000 nM after 30 mins by Kinomescan method relative to control.
Mast/stem cell growth factor receptor Kit (Homo sapiens), sequence (P10721 whole entry, the tested form may be a part): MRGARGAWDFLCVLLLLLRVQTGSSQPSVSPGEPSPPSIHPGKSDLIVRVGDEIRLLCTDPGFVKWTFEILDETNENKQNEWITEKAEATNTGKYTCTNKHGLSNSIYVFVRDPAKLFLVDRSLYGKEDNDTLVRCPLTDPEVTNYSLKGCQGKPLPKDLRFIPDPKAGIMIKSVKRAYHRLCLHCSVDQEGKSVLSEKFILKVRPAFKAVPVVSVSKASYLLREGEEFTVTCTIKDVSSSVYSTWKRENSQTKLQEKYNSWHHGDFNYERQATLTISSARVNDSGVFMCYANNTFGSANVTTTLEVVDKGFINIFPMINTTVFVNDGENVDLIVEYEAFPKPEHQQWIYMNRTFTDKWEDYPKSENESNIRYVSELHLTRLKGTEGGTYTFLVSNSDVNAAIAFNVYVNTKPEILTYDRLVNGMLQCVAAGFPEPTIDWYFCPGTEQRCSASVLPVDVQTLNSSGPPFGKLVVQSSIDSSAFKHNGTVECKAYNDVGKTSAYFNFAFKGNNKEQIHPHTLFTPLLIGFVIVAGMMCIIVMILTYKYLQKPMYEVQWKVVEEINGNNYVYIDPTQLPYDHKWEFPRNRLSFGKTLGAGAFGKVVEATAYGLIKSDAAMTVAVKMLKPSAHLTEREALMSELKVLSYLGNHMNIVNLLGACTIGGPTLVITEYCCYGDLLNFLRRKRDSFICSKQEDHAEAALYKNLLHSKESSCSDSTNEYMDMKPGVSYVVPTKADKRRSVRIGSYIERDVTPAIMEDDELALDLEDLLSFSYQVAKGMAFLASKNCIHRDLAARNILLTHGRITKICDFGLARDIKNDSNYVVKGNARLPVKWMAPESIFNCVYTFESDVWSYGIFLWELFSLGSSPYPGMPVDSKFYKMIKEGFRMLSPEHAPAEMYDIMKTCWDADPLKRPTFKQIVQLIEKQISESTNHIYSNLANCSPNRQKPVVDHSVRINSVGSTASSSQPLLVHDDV

Molecules are shown by their SMILES.

Serine/threonine-protein kinase D1 (Homo sapiens), sequence (Q15139 whole entry, the tested form may be a part): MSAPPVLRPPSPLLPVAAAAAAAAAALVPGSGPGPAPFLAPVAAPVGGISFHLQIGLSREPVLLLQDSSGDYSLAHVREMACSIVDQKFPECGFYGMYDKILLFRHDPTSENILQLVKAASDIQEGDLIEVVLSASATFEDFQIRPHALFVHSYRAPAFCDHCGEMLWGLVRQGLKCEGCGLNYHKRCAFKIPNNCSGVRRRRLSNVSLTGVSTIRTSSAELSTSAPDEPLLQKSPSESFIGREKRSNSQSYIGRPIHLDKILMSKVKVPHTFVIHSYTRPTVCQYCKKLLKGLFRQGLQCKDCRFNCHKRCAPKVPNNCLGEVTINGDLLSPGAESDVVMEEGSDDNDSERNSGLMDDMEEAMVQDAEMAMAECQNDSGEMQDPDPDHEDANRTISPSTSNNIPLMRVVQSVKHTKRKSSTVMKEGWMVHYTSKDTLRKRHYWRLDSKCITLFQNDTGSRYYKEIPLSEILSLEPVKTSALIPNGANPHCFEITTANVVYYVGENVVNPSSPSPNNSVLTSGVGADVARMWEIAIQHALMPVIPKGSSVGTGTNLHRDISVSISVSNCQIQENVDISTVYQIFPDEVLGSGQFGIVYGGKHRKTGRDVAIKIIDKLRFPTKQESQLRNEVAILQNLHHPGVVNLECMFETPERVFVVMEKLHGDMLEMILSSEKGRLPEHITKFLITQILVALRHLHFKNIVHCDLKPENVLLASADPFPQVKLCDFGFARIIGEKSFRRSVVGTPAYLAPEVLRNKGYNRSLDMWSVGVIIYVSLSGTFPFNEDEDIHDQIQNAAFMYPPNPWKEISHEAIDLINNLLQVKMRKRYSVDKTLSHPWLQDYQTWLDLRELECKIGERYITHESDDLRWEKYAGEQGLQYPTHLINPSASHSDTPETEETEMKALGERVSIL

For the compound `COc1cc(OC)c(Cl)c(N2Cc3cnc(Nc4ccc(F)cc4)nc3N(C3CCN(C(=O)/C=C/CN(C)C)CC3)C2=O)c1Cl`, the Activity in assay [1] was 92%; in [2], 68%; in [3], 89%; in [4], 100%; in assay [5], 100%; in assay [6] it was 100%. Also, the Activity in assay [7] came to 100%; in [8] it was 100%; in assay [9], 94%; in assay [10], 93%; in assay [11] it was 100%; in [12], 100%. Also, the Activity in [13] stood at 100%; in assay [14], 73%; in assay [15], 87%; in [16], 0.8%; in assay [17] it was 47%; in assay [18], 92%. For the same compound, the Activity in [19] came out at 100%; in assay [20] it was 100%; in assay [21], 95%; in [22], 19%.

Source of the values: ChEMBL document CHEMBL4043093, “2-Oxo-3, 4-dihydropyrimido[4, 5-d]pyrimidinyl derivatives as new irreversible pan fibroblast growth factor receptor (FGFR) inhibitors” (Eur J Med Chem, 2017).
